# Only a selection was taken, and hits are over-represented in it overall.
# T cruzi inh = inhibitors of intracellular T. cruzi growth, primary screen, luminescence, NIH3T3 host cells; T. cruzi beta-gal in NIH3T3, 90 h; inhibition, % (no concentration beside the values); 300,000 tested, 1.4% active;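 active means mean inhibition across valid replicates above about 55%, limit read from the data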;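 further: signal also drops with host cell toxicity which is not excluded here; 0% = plate median of DMSO wells and 100% = zero luminescence signal; higher percent means less beta-gal luminescence so fewer parasites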
#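 Test system: β-gal T. cruzi (Tulahuen C4) inside NIH/3T3 cells / Quantity: 5,000 cells/well / Measured by: luminescence from GalScreen with 0.05% NP40, read after 60 min / Medium: DMEM plus 2% FBS / Measure: parasite load inhibition, % / Reagent: Tulahuen C4 trypomastigotes, 5000/well / Schedule: co-culture of at least 90 h after 3 h attachment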
# L major viab = Leishmania major promastigote growth inhibition, primary screen | Leishmania major promastigotes, resazurin fluorescence viability | inhibition, % at 10 µM | 200,000 tested, 9% active; in the data active means inhibition above about 50%;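 further: promastigotes grown with compound for 44 hours at 28 °C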
# XBP1 UPR activ = activators of adaptive XBP1 UPR arm, primary screen, cell-based, CHO-XBP1 luciferase reporter, luminescence, uHTS; activation, % at 20 µM; 330,000 tested, 0.33% active; IRE1-XBP1 UPR activation; percent of tunicamycin response, DMSO as zero;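 active means versus positive control, 20 µM dose yields 30% or more activation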;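 further: 100% = tunicamycin at 10 µg/mL and 0% = DMSO only wells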
#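 Material – CHO cell line with stable XBP1 luciferase reporter · Buffer or medium – F12 plus 10% FBS · Compound – single point, 20 µM final compound, 1% DMSO · Schedule – 16-18 h cell attachment at 37 °C, then 6 h compound exposure · Signal – Steady-Glo luminescence read · Benchmarks – high control tunicamycin 10 µg/mL final, low control DMSO vehicle only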
# Dynein cargo inh = inhibitors of GR-EGFP nuclear translocation, primary screen, dynein cargo transport inhibitor project, imaging, high-content, 3617.4 mouse cells | test concentration mostly 20 µM; stimulated with dexamethasone, 1 µM; stronger effect = lower value | z-score, hits read low | 220,000 tested, 0.47% active;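 active means plate z-score of nuclear minus cytoplasmic receptor signal below a set negative limit, without overly bright fluorescence or cell loss, cut at about -3.5 in these data, passing the limit was not always enough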;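 further: z-score of nuclear minus cytoplasmic ring GR-EGFP intensity difference per well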
#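 medium = tetracycline-free induction medium containing charcoal-stripped FBS | also added = 1.0 µM final dexamethasone stimulus | schedule = 48 h induction, 1 h compound, 30 min dex at 37 °C | technique = fixed, Hoechst-stained cells imaged at 10x for EGFP | measure = GR-EGFP nuclear translocation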
# CHOP inh = inhibitors of CHOP promoter induction, primary screen, cell-based, unfolded protein response, luciferase reporter; CHO-K1 CHOP-promoter luciferase, tunicamycin-induced, 15-18 h; inhibition, % at 10 µM; 220,000 tested, 3.8% active; AID 2732, 2010;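 active means compounds that reduced the stress-induced luciferase reporter signal by more than about 70% of percent inhibition, limit read from the data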;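 further: 0% = tunicamycin plus vehicle and 100% = wells without tunicamycin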
# CHOP UPR activ = activators of apoptotic CHOP UPR arm, primary screen, cell-based, CHO-CHOP luciferase reporter, luminescence, uHTS. UPR activation; percent of tunicamycin response over DMSO baseline. 330,000 tested, 0.34% active. activation, % at 10 µM. AID 449763, 2010;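 active means at 10 µM dose, activation of 40% or more, normalized to positive control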;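 further: 100% = tunicamycin at 10 µg/mL and 0% = DMSO alone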
#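 Material: CHO-CHOP cells, stable luciferase reporter of PERK-eIF2a-CHOP signalling; quantity: 500 reporter cells seeded per well; buffer or medium: F12 medium containing 10% fetal bovine serum; compound: one dose, 10 µM in 0.5% DMSO; incubation: 6 h compound treatment, 37 °C; measured by: Steady-Glo luciferase luminescence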
# * marks the source's active call; other numbers are inactive results; ? = inconclusive; · = not tested or not shown.
SMILES,T cruzi inh,L major viab,XBP1 UPR activ,Dynein cargo inh,CHOP inh,CHOP UPR activ
COc1ccc(N(CC(=O)N/N=C(\C)CCc2ccccc2)S(=O)(=O)c2ccc(C)cc2)cc1,4,·,-5,1.6,4,0
O=C(O)CCSc1ccccn1,-12,-3,-3,-0.42,10,1
CC(=O)Nc1ccc(OCC(O)CN2CCN(Cc3ccccc3)CC2)cc1 (configuration not stated),28,-8,0,-0.52,-21,-1
CCN(CC)CC#CCC(O)(c1ccccc1)C1CCCC1 (configuration not stated),59*,73*,-5,-0.97,36,-2
COC(=O)[C@@]12CCCN1[C@H](c1ccc(-c3ccccc3)cc1)[C@@H]1C(=O)N(C)C(=O)[C@@H]12,-2,·,0,·,·,-2
COc1cccc(C(=O)N2CCN(Cc3ccccc3C(F)(F)F)CC2)c1,5,2,-1,0.21,71*,0
Cc1cc(C(=O)N/N=C/c2cc(N=Nc3ccccc3)ccc2O)n[nH]1,45,99*,·,1.3,89*,·
CC(=O)Nc1ccc(N=Nc2ccc(O)cc2)cc1,-5,52*,5,-0.026,24,5
CCOC(=O)C1(Cc2ccccc2C(F)(F)F)CCN(C(=O)c2cc(C(C)=O)n[nH]2)CC1,9,6,0,-0.67,16,1
CCn1cc(C(=O)OCc2ccccc2)c(=O)c2ccc(C)nc21,0,78*,1,-0.34,29,-3
COc1ccc(S(=O)(=O)N2CCC(C(=O)Oc3ccc(C)cc3)CC2)cc1OC,-7,·,0,·,·,2
COc1ccc(C2c3sc(=O)[nH]c3SC3C4CCC(C4)C23)cc1 (configuration not stated),-2,19,-2,-0.16,88*,-2
CCC(=O)N1CC2(CC(c3cccc(NC(=O)COc4ccc(Cl)cc4)c3)=NO2)C[C@@H]1C(N)=O (some centres not stated),-18,·,0,-0.9,3,1
O=C(c1ccc2c(c1)OCO2)C1CCCN(Cc2ccccc2OC(F)F)C1 (configuration not stated),11,·,-1,·,·,-1
S=c1[nH]nc(-c2ccncc2)n1/N=C/c1cn(-c2ccccc2)nc1-c1ccc(Cl)cc1,8,·,8,0.0072,91*,2
COc1ccc(C2=CC(c3ccc(F)cc3)n3nnnc3N2)cc1 (configuration not stated),-19,18,0,-0.6,47,-1
CC(C)c1ccccc1NC(=S)NC(C)c1ccccc1 (configuration not stated),2,97*,1,0.61,27,0
Nc1nc(-c2ccccn2)nc(N)c1Cc1c(F)cccc1Cl,57*,101*,8,0.15,71*,17
O=[N+]([O-])c1ccccc1Nc1cccnc1,-8,·,1,·,·,1
COc1cc(/C=N\Nc2ccc([N+](=O)[O-])cc2)ccc1OCC(=O)Nc1ccc(C)c(C)c1,4,-6,·,2.5,78*,·
Cn1c(NCc2ccco2)nc2c1c(=O)n(Cc1ccc(Cl)cc1)c(=O)n2C,-7,-6,4,-0.34,79*,-2
CNc1nc(SCc2ccccc2Cl)nc2c1CCCC2,14,88*,2,·,66,2
C/C(=N\Nc1nc(Cl)c(Cl)cc1Cl)c1ccc(S(=O)(=O)NCc2ccco2)cc1,46,100*,0,-0.91,87*,-1
OCC1(Cc2ccc(Cl)cc2)CCN(CC2CC=CCC2)CC1 (configuration not stated),25,87*,-1,2.3,21,2
CCc1ccc(C2=NN(S(C)(=O)=O)C(c3cccs3)C2)cc1 (configuration not stated),?,67*,-3,-1.4,14,0
SMILES,T cruzi inh,L major viab,XBP1 UPR activ,Dynein cargo inh,CHOP inh,CHOP UPR activ
CCN(CC)CCn1c(=N)n(CC(O)COc2cccc(C)c2)c2ccccc21 (configuration not stated),50,100*,-2,-0.76,6,-1
COc1cc(/C=C(\CC(=O)O)c2nc3ccccc3s2)cc(OC)c1O,-11,-7,-2,0.31,4,2
COC(=O)c1c(C)[nH]c(C(=O)OCC(=O)c2c(N)n(CC(C)C)c(=O)n(C)c2=O)c1C,·,·,0,·,·,1
O=C(O)CC1(CC(=O)NCc2cc(F)cc3c2OCOC3)CCCCC1,-12,·,-1,-0.59,3,4
Cc1ccc(S(=O)(=O)N2CCC(C(=O)N3CCc4ccccc43)CC2)cc1C,·,·,-4,·,·,-1
CC(C)(C)c1ccc(/C=C/C(=O)NC2=NCCS2)cc1,-8,2,-8,0.5,82*,4
Cc1c2c(nc3ccccc13)CCC(C(C)(C)C)C2 (configuration not stated),57*,49,5,1.3,72*,4
CCN1CCN(c2nc(SC)nc3sc4c(c23)CC(C)(C)OC4)CC1,7,9,·,1.4,19,·
COc1cc(CNCCCCO)ccc1OCc1ccccc1F,13,83*,0,-0.74,-14,0
CCOc1cc(/C=N/NC(=O)c2nn(C)cc2Br)ccc1OCc1ccccc1Cl,36,72*,0,-0.31,37,1
C=CCN(C(=O)C1CC(=O)N(C2CCCC2)C1)c1nc(-c2ccc(S(C)(=O)=O)cc2)cs1 (configuration not stated),·,·,-2,·,·,6
CN(Cc1ccccc1)C(=O)c1ccc(NC(=O)C2=CSCCO2)cc1,13,·,0,·,·,3
OC(COCc1cccs1)CN1CCN(c2cccc(C(F)(F)F)c2)CC1 (configuration not stated),8,84*,-3,-0.34,25,0
CCc1ccc(CN(C)CCc2ccccn2)cc1,63*,4,-1,1.7,-18,0
CCN(CC)c1ccc(/C=N/NC(=O)c2nnn(-c3nonc3N)c2-c2ccc(C)cc2)cc1,17,·,-4,·,·,1
COc1ccccc1Nc1nc(-c2sc(NC(=O)C(C)(C)C)nc2C)cs1,19,100*,4,0.57,12,11
CC(C)(C)c1ccc(C(=O)N2CCNCC2)cc1,13,12,5,0.72,31,-2
COC(=O)c1cc(NS(=O)(=O)c2ccc(C)c3ccccc23)ccc1N1CCOCC1,0,·,1,1.1,4,0
Cc1ccc([N+](=O)[O-])cc1S(=O)(=O)Nc1cccc(S(=O)(=O)NC2=NCCC2)c1,·,·,-2,·,·,1
Cc1ccc(Cl)cc1NC(=S)N(CCCN1CCN(C)CC1)Cc1cccs1,6,54*,2,0.26,19,1
CC(=O)c1cccc(NC(=O)CNC(=O)c2sc3ccccc3c2Cl)c1,2,·,-2,·,·,3
